Experimental data taken from ChEMBL document CHEMBL3085653, “Synthesis and evaluation of hexahydropyrimidines and diamines as novel hepatitis C virus inhibitors” (Eur J Med Chem, 2013).
Where a name gives a salt, the structure may show the parent alone. Calls of active or inactive are those of the source. No cut-off for these calls is given here.

Legend:
[1] = Selectivity index, ratio of CC50 for human HuH7 cells to EC50 for cell culture derived HCV expressing NS5A-GFP fusion protein; design: species or system Huh-7
Summary of the method: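 Index is CC50 divided by EC50. Both values come from the same 10-point dose response in naïve Huh-7 cells infected with NS5A-GFP HCVcc (MOI 1), read at 72 h post-infection. EC50 taken from GFP-positive infection and CC50 from Hoechst nuclei counts, by confocal imaging. Duplicates with quadruplicate measurements.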

[2] = Cytotoxicity against human HuH7 cells; assay type: cell-based, Huh-7
Hepatitis C virus [3] = assay: Antiviral activity against HCV assessed as prevention of infectious virions release into cell culture supernatant by viral supernatant transfer assay; assay type: functional, organism-based; settings: Hepacivirus hominis
Hepatitis C virus [4] = assay: Antiviral activity against cell culture derived HCV expressing NS5A-GFP fusion protein infected in human HuH7 cells assessed as inhibition of viral life cycle after 72 hrs by Hoechst-33342 staining-based confocal microscopy; assay type: functional, organism-based, Hepacivirus hominis; settings: Huh-7, 72 h
Hepatitis C virus [5] = assay: Antiviral activity against HCV pseudoparticle expressing envelope protein E1 and E2 assessed as inhibition of E1/E2-mediated viral entry into human Huh7 cells treated for 1 hr prior to viral inoculation followed by compound washout 12 hrs post viral inoculation measured after 72 hrs by GFP reporter gene-based confocal microscopic analysis; assay type: functional, organism-based, Hepacivirus hominis; settings: Huh-7
[6] = Metabolic stability in liver microsomes (unknown origin) assessed as formation of N1,N3-dibenzylpropane-1,3-diamine by mass spectrum analysis; assay type: ADME, Microsome
[7] = Chemical stability in cell culture medium assessed as formation of N1,N3-dibenzylpropane-1,3-diamine at 37 degC after 2 days by LC/MS analysis; assay type: physicochemical; settings: 48 h
Summary of the method: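 Compound incubated with cells in culture medium at 37 °C for two days. Supernatant then analysed by LC/MS for the parent compound and the ring-opened diamine.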

Hepatitis C virus [8] = assay: Antiviral activity against HCV expressing GFP infected in human HuH7 cells assessed as inhibition of viral RNA replication after 72 hrs by Hoechst-33342 staining-based confocal microscopy; assay type: functional, organism-based, Hepacivirus hominis; settings: Huh-7, 72 h
Summary of the method: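 Huh-7 replicon cells expressing GFP seeded at 2000 cells/well and incubated overnight, then given serially diluted compounds for 72 h. Cells fixed in 2% PFA and nuclei stained with Hoechst 33342 (10 μg/mL). Automated confocal imaging used: RNA replication read as GFP expression, cytotoxicity as nucleus counts. EC50 calculated by non-linear regression.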

SMILES | Ratio CC50/EC50 [1] | CC50 [2] [µM] | Activity (Hepatitis C virus [3]) | EC50 (Hepatitis C virus [4]) [µM] | EC50 (Hepatitis C virus [5]) [µM] | Stability [6] | Stability [7] | EC50 (Hepatitis C virus [8]) [µM]
COc1ccc(CN2CCCN(Cc3ccc(OC)cc3)C2c2ccc(C#N)c(F)c2)cc1 | 15 | 29 | Active | 1.9 |  |  |  | 
CC1N(Cc2ccccc2)CCCN1Cc1ccccc1 | >14 | > 50 | Active | 3.7 |  |  |  | 
O=C1N(Cc2ccccc2)CCCN1Cc1ccccc1 |  | > 50 | Active | > 50 |  |  |  | 
CN(C)c1ccc(C2N(Cc3ccccc3)CCN2Cc2ccccc2)cc1 |  | > 50 |  | > 50 |  |  |  | 
NCCCCNCCCN [SPERMIDINE TRIHYDROCHLORIDE] |  | > 50 |  | > 50 |  |  |  | 
c1ccc(CN2CCN(Cc3ccccc3)C2c2ccncc2)cc1 |  | > 50 |  | > 50 |  |  |  | 
c1ccc(NCCCCNc2ccccc2)cc1 |  | > 50 |  | > 50 |  |  |  | 
COc1cccc(CN2CCCN(Cc3ccccc3F)C2c2ccncc2)c1 (stereo unspecified) | >11 | > 50 | Active | 4.7 |  |  |  | 
c1ccc(CCNCCCNCCc2ccccc2)cc1 | 11 | 12 |  | 1.1 |  |  |  | 
COc1ccc(CN2CCCN(Cc3ccc(OC)cc3)C2c2ccc(F)cc2)cc1 | 20 | 38 | Active | 1.9 |  |  |  | 
O=C(NCCCNC(=O)c1ccccc1)c1ccccc1 |  | > 50 |  | > 50 |  |  |  | 
COc1ccc(CN2CCCN(Cc3ccc(OC)cc3)C2c2ccc(C(F)(F)F)cc2)cc1 | 21 | 34 | Active | 1.6 |  |  |  | 
Cc1ccc(C2N(Cc3ccccc3)CCCN2Cc2ccccc2)o1 |  | > 50 | Active | > 50 |  |  |  | 
FC(F)(F)c1cccc(C2N(Cc3ccccc3)CCCN2Cc2ccccc2)c1 | >7.7 | > 50 | Active | 6.5 |  |  |  | 
COc1ccc(CN2CCCN(Cc3ccc(OC)cc3)C2c2cccc(C(F)(F)F)c2)cc1 | 13 | 43 | Active | 3.2 |  |  |  | 
c1ccc(CNCCNCc2ccccc2)cc1 |  | > 50 |  | > 50 |  |  |  | 
c1ccc(CNCCOCCNCc2ccccc2)cc1 | 16 | 28 |  | 1.7 |  |  |  | 
NCCCCN [PUTRESCINE DIHYDROCHLORIDE] |  | > 50 |  | > 50 |  |  |  | 
CN(C)c1ccc(CN2CCCN(Cc3ccc(N(C)C)cc3)C2c2ccc(F)cc2)cc1 | 12 | 15 | Active | 1.3 |  |  |  | 
CC(CNCCCNCC(C)c1ccccc1)c1ccccc1 (stereo unspecified) | 15 | 18 |  | 1.2 |  |  |  | 
Fc1ccccc1CN1CCCN(Cc2ccccc2Cl)C1c1cccc(C(F)(F)F)c1 (stereo unspecified) | >4.5 | > 50 | Active | 11 |  |  |  | 

SMILES | Ratio CC50/EC50 [1] | CC50 [2] [µM] | Activity (Hepatitis C virus [3]) | EC50 (Hepatitis C virus [4]) [µM] | EC50 (Hepatitis C virus [5]) [µM] | Stability [6] | Stability [7] | EC50 (Hepatitis C virus [8]) [µM]
COc1ccc(CN2CCCN(Cc3ccc(OC)cc3)C2c2ccncc2)cc1 | 15 | 23 | Active | 1.5 |  |  |  | 
CC1N(Cc2ccccc2)CCN1Cc1ccccc1 |  | > 50 |  | > 50 |  |  |  | 
CN(C)c1ccc(CNCCCCNCc2ccc(N(C)C)cc2)cc1 | 34 | 11 |  | 0.32 |  |  |  | 
COc1ccc(CNCCCNCc2ccc(OC)cc2)cc1 | 22 | 33 |  | 1.5 |  |  |  | 
CC(C(=O)NCCCNC(=O)C(C)c1ccccc1)c1ccccc1 (stereo unspecified) |  | > 50 |  | > 50 |  |  |  | 
c1ccc(CNCCCCCNCc2ccccc2)cc1 | 48 | 29 |  | 0.61 |  |  |  | 
c1ccc(CNCCCNCc2ccccc2)cc1 | 5.9 | 27 |  | 4.6 |  |  |  | 
COc1ccc(CN2CCCN(Cc3ccc(OC)cc3)C2c2ccc(N(C)C)cc2)cc1 | 22 | 28 | Active | 1.3 |  |  |  | 
c1ccc(CN2CCCN(Cc3ccccc3)C2c2ccncc2)cc1 | >12 | > 50 | Active | 4.3 | 4 | Unstable | Unstable | > 50
CC(=O)N(CCCCN(Cc1ccccc1)C(C)=O)Cc1ccccc1 |  | > 50 |  | > 50 |  |  |  | 
CN(C)c1ccc(C2N(Cc3ccccc3)CCCN2Cc2ccccc2)cc1 | >2 | > 50 | Active | 25 |  |  |  | 
CN(C)c1ccc(CN2CCCN(Cc3ccc(N(C)C)cc3)C2c2ccncc2)cc1 | 17 | 14 | Active | 0.83 |  |  |  | 
COc1ccc(CN2CCCC(CNc3ccc(OC)cc3)C2)cc1 (stereo unspecified) | >4.7 | > 50 |  | 11 |  |  |  | 
COc1ccc(CN2CCCN(Cc3ccc(OC)cc3)C2c2ccc(C#N)cc2)cc1 | 13 | 20 | Active | 1.5 |  |  |  | 
CN(C)c1ccc(CNCCCNCc2ccc(N(C)C)cc2)cc1 | 19 | 17 |  | 0.88 |  |  |  | 
NCCCNCCCCNCCCN [SPERMINE] |  | > 50 |  | > 50 |  |  |  | 
COc1cccc(CN2CCCN(Cc3ccccc3F)C2c2ccc(C(F)(F)F)cc2)c1 (stereo unspecified) | 8.5 | 23 | Active | 2.7 |  |  |  | 
COc1ccc(CNCC2CCCN(Cc3ccc(OC)cc3)C2)cc1 (stereo unspecified) | 31 | 34.5 |  | 1.1 |  |  |  | 
CN(C)c1ccc(CN2CCCN(Cc3ccc(N(C)C)cc3)C2c2ccc(C(F)(F)F)cc2)cc1 | 15 | 23 | Active | 1.5 |  |  |  | 
c1ccc(CN2CCCN(Cc3ccccc3)C2)cc1 |  | > 50 | Active | > 50 |  |  |  | 
COc1ccc(CNCCCCNCc2ccc(OC)cc2)cc1 | 84 | 32 |  | 0.38 |  |  |  | 
